Laboratory results published in ChEMBL document CHEMBL4513216, “Probing the Open Global Health Chemical Diversity Library for Multistage-Active Starting Points for Next-Generation Antimalarials” (ACS Infect Dis, 2020).

Experiment: Toxicity liver stage against HepG2, at 10uM
Format: cell-based
Set-up: test concentration 10 uM, cell line HepG2-A16-CD81EGFP
Settings: human, HepG2-A16-CD81EGFP cells; read-out: INHIBITION
Summary of the method: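 Uninfected HepG2-A16-CD81EGFP cells, 3 × 10^3 per well, 1536-well, plated on prespotted compound at 10 μM final, parasite-free screening media added to match infected plates; puromycin 10 μM positive, DMSO 0.5% negative; run in parallel with 48 h PbLuc assay at 37 °C, 5% CO2; viability by CellTiter-Glo luminescence, normalized to controls.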

SMILES	cytotoxicity at 10 µM [%]
COc1ccc(O[C@H]2COCCN(Cc3cccc4c3OCO4)C2)cc1	0.375
Cc1ccsc1C(O)CNS(=O)(=O)Cc1ccc(F)cc1 (centres undefined)	-4.38
Cc1ccc(CN2CCCn3c(nc(Cn4ccnc4)cc3=O)C2)o1	5.89
N#Cc1cccc(C(=O)N2CCc3ncc(Cn4cccn4)n3CC2)c1	5.84
Cc1cc(C(=O)NCc2ccco2)nn1C	-2.8
CN(C)Cc1cn(-c2ccccc2C(=O)NCCC2CCCN2C)cn1 (centres undefined)	4.08
COCCC(=O)N1CCCC([C@@H]2C[C@H](C(F)F)n3ncnc3N2)C1 (some centres undefined)	-1.28
COc1ccccc1C1CNCCN1C(C)=O (centres undefined)	3.6
COc1cccc(S(=O)(=O)N2C[C@@H](O)[C@H](N(C)C)C2)c1	5.76
O=C(c1ccc(F)cc1)N1CCOC(c2nc(-c3ncccn3)no2)C1 (centres undefined)	-12.4
O=C(N[C@@H]1CN(Cc2ccc(F)cc2)C[C@H]1O)c1cscn1	-11.7
COc1ccccc1CC(=O)N(C)Cc1cc(C)on1	4.76
O=C(CCN1CCc2cncnc2C1)N1CCc2sccc2C1	2.37
O=C(Nc1ccc(F)cc1)C1CCN(Cc2noc(C3CC3)n2)CC1	4.05
N#Cc1ccc(S(=O)(=O)NCCn2ccnc2)cc1Cl	22.5
NC(=O)C1CCN(CCc2ccc(NCc3ccoc3)cc2)CC1	-26.2
CC(NC1CCN(C(=O)C2CCCCC2)CC1)c1nccs1 (centres undefined)	-4.22
CNC(=O)Cc1ccccc1NC(=O)C1CCN(C2CCCCC2)C1 (centres undefined)	-0.355
CN(Cc1cccc(O)c1)Cc1cnn(C)c1	-0.198
CN(C)CCN(Cc1ccc(Cl)cc1)C(=O)c1cc[nH]n1	5.65
Cn1ccnc1-c1cccc(NC(=O)NCCCO)c1	-6.77
COCC(=O)N1CC[C@@H]2O[C@@H](C)C[C@H]2C1	-69.6

SMILES	cytotoxicity at 10 µM [%]
CC(C)CC(=O)N1CC(=O)c2sc(NC3CCCCC3)nc2C1	-7
Cc1nc(CNC(=O)c2cc(COc3cccc(F)c3)[nH]n2)n[nH]1	-2.52
NC(=O)c1ccnc(N2CCCC(CO)(Cc3ccccc3)C2)c1 (centres undefined)	11.6
O=C(CCc1cc2n(n1)CCCN(Cc1ccccc1F)C2)NC1CC1	-12.8
COc1ccc(NC(=O)CCC2CCCN(Cc3ncon3)C2)c(C)c1 (centres undefined)	0.523
CCc1nnc2n1CCN(C(=O)c1cc3cc(C)ccc3[nH]1)C2	0.893
Cn1nnc2cc(C(=O)N3CCC(Nc4cccnn4)CC3)ccc21	-2.85
O=C(COC1CCCCC1)NS(=O)(=O)c1ccc2c(c1)OCCCO2	3.85
Cc1cnc2c(S(=O)(=O)NC3CCS(=O)(=O)C3)cccc2c1 (centres undefined)	-2.28
CCOc1ncccc1C(=O)N1CCCC1Cn1cc(C)cn1 (centres undefined)	0.787
O=C(c1cnc(-c2cnccn2)s1)N1CCCC(n2cccn2)C1 (centres undefined)	-9.04
Clc1ccccc1-c1nc(CNC2CCc3ncnn3C2)cs1 (centres undefined)	-4.28
Cc1cccn2cc(CC(=O)N3CCCC(n4cncn4)C3)nc12 (centres undefined)	-7.31
CC(Nc1cccc(CN2CCOC2=O)c1)C(=O)N1CCNC1=O (centres undefined)	-1.63
CNS(=O)(=O)c1ccc(C(=O)NC2CCc3nc(C)cn3C2)o1 (centres undefined)	-12.3
CC(NC(=O)N(C)Cc1ccsc1)c1ccc2c(c1)NC(=O)CO2 (centres undefined)	-7.77
Cc1cc(C)n(C2CCCN(C(=O)Cc3csc(C)n3)C2)n1 (centres undefined)	-10.4
CN(Cc1ncc(C(C)(C)C)o1)C1CCCN(c2cccnn2)C1 (centres undefined)	-16.1
O=C(NCC1CCOCC1)[C@H]1C[C@@H]2CCN(Cc3ccncc3)C[C@@H]2O1	-14.1
Cc1noc(C)c1CN1CCCC2(C1)CN(Cc1nccn1C)CCO2 (centres undefined)	7.69
O=C(NCc1ccco1)[C@@H]1CCO[C@@H]2CCN(c3ccncn3)C[C@H]21	0.118
O=C1[C@H]2CN(Cc3cccs3)C[C@H]2CN1CCN1CCCC1	-12.7
